Experimental data reported in PMC5221563 (Molecular cancer therapeutics, 2016).
Read-outs that look alike come from different tables or passages of the source.

Key:
[1] = system: CD44+/CD133+/EpCAM+ MiaPaCa-2 CSC tumors; test: MiaPaCa-2 CSC subcutaneous xenograft; format: in vivo, ICR-SCID mice
In short: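 CD44+/CD133+/EpCAM+ MiaPaCa-2 cells, isolated by FACS, were kept in serum-free sphere medium (1:1 DMEM/F-12K with B27 and N2). 1×10^6 cells were implanted subcutaneously on both flanks of 4-week-old female ICR-SCID mice. Growth was confirmed in one mouse after 2–3 weeks. Tumor-bearing mice were then randomized into 2 groups of 6: vehicle control or treatment.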

[2] = clinical trial NCT00932126; cited from earlier work
multi-drug transporters [3] = conditions: cited from earlier work
PAK4 = PAK4 (Homo sapiens, UniProt O96013); conditions: cited from earlier work
PAK4, sequence (O96013 whole entry): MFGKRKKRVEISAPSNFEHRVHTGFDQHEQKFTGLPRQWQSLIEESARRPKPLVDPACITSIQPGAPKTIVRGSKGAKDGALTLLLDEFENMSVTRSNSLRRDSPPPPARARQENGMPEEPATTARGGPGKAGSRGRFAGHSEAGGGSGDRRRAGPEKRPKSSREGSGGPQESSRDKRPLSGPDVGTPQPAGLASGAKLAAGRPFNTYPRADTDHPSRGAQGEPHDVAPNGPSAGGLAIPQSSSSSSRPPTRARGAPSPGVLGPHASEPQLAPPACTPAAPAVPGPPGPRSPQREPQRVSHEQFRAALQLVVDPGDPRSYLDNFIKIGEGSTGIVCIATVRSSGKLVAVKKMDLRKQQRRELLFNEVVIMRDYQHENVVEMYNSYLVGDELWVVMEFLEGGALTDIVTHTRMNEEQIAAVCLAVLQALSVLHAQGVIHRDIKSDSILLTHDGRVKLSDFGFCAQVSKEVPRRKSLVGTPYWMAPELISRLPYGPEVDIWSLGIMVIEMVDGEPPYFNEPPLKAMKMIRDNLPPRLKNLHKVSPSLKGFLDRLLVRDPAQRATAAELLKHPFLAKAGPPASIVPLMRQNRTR

AsPC-1 tumors = test: AsPC-1 subcutaneous xenograft; format: in vivo, ICR-SCID mice; conditions: KPT-9274 single agent, p < 0.05
MiaPaCa-2 cells [4] = test: Annexin V FITC apoptosis, combination treatment; format: cell-based, human; conditions: MiaPaCa-2, combination with gemcitabine or oxaliplatin, 96 hrs
In short: (§1)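 Human PDAC cells plated at 50,000 per well in six-well plates. After 24 hrs, exposed for 96 hrs to test compound, gemcitabine, oxaliplatin, or test compound plus either drug. Cells trypsinized; equal numbers stained with Annexin V FITC and propidium iodide per kit protocol. Analysed by flow cytometry.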

[5] = system: p-PAK4 and group I PAKs in DU-145 prostate cancer cell line; test: PAK isoform phosphorylation in DU-145 cells; format: cell-based; conditions: sub-IC50 amount
[6] = system: PAK4, p-PAK4, cyclin D1, p-PAK2 in MiaPaCa-2 cells; test: Western blot of PAK4 and related signaling; format: cell-based, human
In short: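 MiaPaCa-2 cells (1×10^6 per 100 mm dish, ~50% confluent) were exposed to test compound for 72 hrs. Protein was extracted and western blotted, and blots were probed for p-PAK4 and p-PAK2 with β-actin as the loading control. Blots are representative of two independent experiments.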

L3.6pl cells [7] = test: MTT isobologram synergy analysis; format: cell-based; conditions: 72 hrs
In short: (§2)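 Cells at 5,000 per well in 96-well plates were treated after 24 hrs with test compound (60, 120 or 180 nM), a chemotherapy partner, or both for 72 hrs. The MTT read-out used 5 mg/mL reagent for 2 hrs, formazan dissolved in DMSO and absorbance at 595 nm. Mean absorbance went into isobologram analysis, and the combination index was calculated.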

MiaPaCa-2 cells [8] = test: MTT isobologram synergy analysis; format: cell-based, human; conditions: MiaPaCa-2, KPT-9274 (60, 120 or 180 nM) with oxaliplatin (2, 4 or 8 μM), 72 hrs
In short: as §2

L3.6pl cells [9] = test: Clonogenic assay, combination treatment; format: cell-based; conditions: combination with gemcitabine or oxaliplatin
In short: (§3)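 Cells were seeded at 50,000 per well in six-well plates and allowed to attach for 24 hrs. They were then exposed for 72 hrs to test compound, gemcitabine, oxaliplatin or a combination. Afterwards, 1,000 cells per condition were re-seeded in 100 mm dishes and grown. Colonies were stained, counted and photographed.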

L3.6pl cells [10] = test: Annexin V FITC apoptosis, combination treatment; format: cell-based; conditions: combination with gemcitabine or oxaliplatin, 96 hrs
In short: as §1

multi-drug transporters [11] = test: Multi-drug transporter substrate status; format: in vitro ADME; conditions: data not shown
MiaPaCa-2 cells [12] = test: Clonogenic assay, combination treatment; format: cell-based, human; conditions: MiaPaCa-2, combination with gemcitabine or oxaliplatin
In short: as §3

[13] = target: PAK4-vimentin interaction (Homo sapiens, UniProt O96013); test: Co-immunoprecipitation of PAK4 and vimentin; format: cell-based; conditions: vs control treatment
PAK4-vimentin interaction, sequence (O96013 whole entry): as above
In short: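 Lysates (200 micro gram protein) from control or test-compound-treated cells were immunoprecipitated with PAK4 or vimentin antibodies. The immunoprecipitates were resolved on a 10% gel, western blotted and probed with anti-PAK4 or anti-vimentin antibodies, with loading and internal controls. Two independent experiments were run.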

[14] = system: PARP cleavage in MiaPaCa-2 cells; test: Western blot for PARP cleavage; format: cell-based, human; conditions: 72 hrs
In short: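 1×10^6 MiaPaCa-2 cells were grown overnight in 100 mm dishes to ~50% confluence. They were exposed to the indicated test compound concentrations for 72 hrs. Protein was extracted, separated by SDS-PAGE and western blotted with a PARP antibody, using β-actin as the loading control.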

Tolerability in mice = format: in vivo; conditions: 200 mg/kg daily administered either intravenously or orally
L3.6pl PDAC tumors = test: L3.6pl subcutaneous xenograft; format: in vivo
In short: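 Four-week-old female ICR-SCID mice: 10 per group were trocared bilaterally s.c. with ~50 mg L3.6pl tumor fragments, then randomised. Treatment was diluent or test compound 140 mg/kg i.v., 5 times per week for 4 weeks. At day 21 the control arm got 140 mg/kg i.v. once daily, 5 days a week, for one more week. Tumor weight, body weight and side effects were tracked; excised tumors were H&E stained.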

[15] = 140 mg/kg IV, 5 days per week, SCID mice

## Nc1ccn([C@@H]2O[C@H](CO)[C@@H](O)C2(F)F)c(=O)n1 [gemcitabine, reference compound]
[1]; 50 mg/kg i.p.
  response of CSC tumors: do not respond

## Cc1nc(Nc2n[nH]c3c2CN(C(=O)N[C@H](CN(C)C)c2ccccc2)C3(C)C)c2sccc2n1 [PF-03758309]
[2]
  human bioavailability: < 1%
multi-drug transporters [3]
  substrate of the multi-drug transporters: substrate of the multi-drug transporters

## COc1nc(NCCc2c[nH]c3ccccc23)nc(Nc2ccc3[nH]ncc3c2)n1 [KY-04031]
PAK4
  binding affinity towards PAK4: very low binding affinity

## Nc1ccc(/C=C/C(=O)NCc2cc3cc(-c4ccc(C(=O)N5CCC(F)(F)CC5)cc4)cc(-c4ccc(F)cc4)c3o2)cn1 [KPT-9274]
AsPC-1 tumors
  tumor growth, AsPC-1 xenograft: statistically significant inhibition of tumor growth
MiaPaCa-2 cells [4]
  apoptosis, combination vs either single agent alone: statistically significant enhancement in apoptosis
[5]
  p-PAK4 versus group I PAKs: selective inhibition of p-PAK4 sparing other group I PAKs
[1]; 140 mg/kg once daily i.v.
  suppression of CSC tumors: almost complete suppression of CSC tumors
[6]
  p-PAK2 level (western blot): without effecting
  p-PAK4 level (western blot): reduced
L3.6pl cells [7]; KPT-9274 (60, 120 or 180 nM) with gemcitabine (10, 20 or 40 nM)
  combination index (CI): < 1
L3.6pl cells [7]; KPT-9274 (60, 120 or 180 nM) with oxaliplatin (2, 4 or 8 μM)
  combination index (CI): < 1
MiaPaCa-2 cells [8]
  combination index (CI): < 1
L3.6pl cells [9]
  colony formation, combination vs single agents alone: inhibition of colony formation
L3.6pl cells [10]
  apoptosis, combination vs either single agent alone: statistically significant enhancement in apoptosis
multi-drug transporters [11]
  substrate of the multi-drug transporters: not a substrate of the multi-drug transporters
MiaPaCa-2 cells [12]
  colony formation, combination vs single agents alone: inhibition of colony formation
[13]
  PAK4-vimentin interaction (co-immunoprecipitation): disruption of PAK4-vimentin interaction
[14]
  PARP cleavage (western blot): significant PARP cleavage
Tolerability in mice
  tolerability in mice: well tolerated
L3.6pl PDAC tumors; 140 mg/kg IV per day from day 21, 3 doses
  effect on large established tumors (control group, mean tumor 1500 mg): regress large established tumors
L3.6pl PDAC tumors; [15]
  anti-tumor activity on L3.6pl tumors: completely eliminated
  outward signs of toxicity, body weight loss: did not see any outward signs of toxicity, body weight loss
